# Experiments:
# [1] = Ratio of fAUC to MIC in Klebsiella pneumoniae isolate 135-infected ICR mouse at 50% maximal effective concentration; format: functional
# Procedure, shortened: (§1)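 EI50, EI80 and the static exposure were read from fitted curves. Free AUC came from earlier mouse PK using concentration-dependent protein binding set at Cmax. MICs were run in triplicate by CLSI broth microdilution in Mueller-Hinton broth prepared <12 h before testing, or by Etest.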
# [2] = Ratio of fAUC to MIC in extended-spectrum beta-lactamase producing Klebsiella pneumoniae isolate 255-infected ICR mouse at 50% maximal effective concentration; format: functional
# Procedure, shortened: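 Female CD-1/ICR mice (~25 g) were made neutropenic with cyclophosphamide IP (150 mg/kg day −4, 100 mg/kg day −1). Each thigh received 0.1 ml IM of 10^7 CFU/ml inoculum. Tigecycline in saline was given SC 2 h later, single or multiple doses, 6.25–300 mg/kg/day. Three mice per group.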
# [3] = Ratio of fAUC to MIC in extended-spectrum beta-lactamase producing Klebsiella pneumoniae isolate 266-infected ICR mouse at 50% maximal effective concentration; format: functional; procedure, shortened: as §1
# [4] = Ratio of fAUC to MIC in extended-spectrum beta-lactamase producing Klebsiella pneumoniae isolate 320-infected ICR mouse at 50% maximal effective concentration; format: functional; procedure, shortened: as §1
# [5] = Ratio of fAUC to MIC in carbapenemase producing Klebsiella pneumoniae isolate 321-infected ICR mouse at 50% maximal effective concentration; format: functional; procedure, shortened: as §1
# [6] = Ratio of fAUC to MIC in Escherichia coli isolate 54-infected ICR mouse at bacteriostatic concentration; format: functional; procedure, shortened: as §1
# [7] = Ratio of fAUC to MIC in Escherichia coli isolate 120-infected ICR mouse at bacteriostatic concentration; format: functional; procedure, shortened: as §1
# [8] = Ratio of fAUC to MIC in extended-spectrum beta-lactamase producing Escherichia coli isolate 315-infected ICR mouse at bacteriostatic concentration; format: functional; procedure, shortened: as §1
# [9] = Ratio of fAUC to MIC in extended-spectrum beta-lactamase producing Escherichia coli isolate 321-infected ICR mouse at bacteriostatic concentration; format: functional; procedure, shortened: as §1
# [10] = Ratio of fAUC to MIC in extended-spectrum beta-lactamase producing Escherichia coli isolate 322-infected ICR mouse at bacteriostatic concentration; format: functional; procedure, shortened: as §1
# [11] = Ratio of fAUC to MIC in Klebsiella pneumoniae isolate 134-infected ICR mouse at bacteriostatic concentration; format: functional; procedure, shortened: as §1
# [12] = Ratio of fAUC to MIC in Klebsiella pneumoniae isolate 135 at bacteriostatic concentration; format: functional; procedure, shortened: as §1
# [13] = Ratio of fAUC to MIC in extended-spectrum beta-lactamase producing Klebsiella pneumoniae isolate 255-infected ICR mouse at bacteriostatic concentration; format: functional; procedure, shortened: as §1
# [14] = Ratio of fAUC to MIC in extended-spectrum beta-lactamase producing Klebsiella pneumoniae isolate 266 at bacteriostatic concentration; format: functional; procedure, shortened: as §1
# [15] = Ratio of fAUC to MIC in extended-spectrum beta-lactamase producing Klebsiella pneumoniae isolate 320-infected ICR mouse at bacteriostatic concentration; format: functional; procedure, shortened: as §1
# [16] = Ratio of fAUC to MIC in carbapenemase producing Klebsiella pneumoniae isolate 321-infected ICR mouse at bacteriostatic concentration; format: functional; procedure, shortened: as §1
# Escherichia coli [17] = assay: Antibacterial activity against Escherichia coli isolate 54 infected in ICR mouse assessed as change in bacterial load at 6.25 to 50 mg/kg, sc; format: functional; details: dose mg/kg 6.25-50; route subcutaneous
# Procedure, shortened: (§2)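 Female CD-1/ICR mice (~25 g) were made neutropenic with intraperitoneal cyclophosphamide, 150 mg/kg 4 days and 100 mg/kg 1 day before inoculation. Isolates were grown on blood agar at 35°C for 18–24 h, and 0.1 ml of 10^7 CFU/ml was injected intramuscularly per thigh. At 2 h, tigecycline in saline was given sc as single or multiple doses of 3.125–50 mg/kg. Thighs were homogenized at 24 h and plated. Read-out was mean change in log10 CFU/ml versus 0-h controls, three mice per group.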
# Escherichia coli [18] = assay: Antibacterial activity against Escherichia coli isolate 120 infected in ICR mouse assessed as change in bacterial load at 6.25 to 50 mg/kg, sc; format: functional; details: dose mg/kg 6.25-50; route subcutaneous; procedure, shortened: as §2
# Escherichia coli [19] = assay: Antibacterial activity against extended-spectrum beta-lactamase producing Escherichia coli isolate 315 infected in ICR mouse assessed as change in bacterial load at 6.25 to 50 mg/kg, sc; format: functional; details: dose mg/kg 6.25-50; route subcutaneous; procedure, shortened: as §2
# Escherichia coli [20] = assay: Antibacterial activity against extended-spectrum beta-lactamase producing Escherichia coli isolate 321 infected in ICR mouse assessed as change in bacterial load at 6.25 to 50 mg/kg, sc; format: functional; details: dose mg/kg 6.25-50; route subcutaneous; procedure, shortened: as §2
# Escherichia coli [21] = assay: Antibacterial activity against extended-spectrum beta-lactamase producing Escherichia coli isolate 322 infected in ICR mouse assessed as change in bacterial load at 6.25 to 50 mg/kg, sc; format: functional; details: dose mg/kg 6.25-50; route subcutaneous; procedure, shortened: as §2
# Klebsiella pneumoniae [22] = assay: Antibacterial activity against Klebsiella pneumoniae isolate 134 infected in ICR mouse assessed as change in bacterial load at 6.25 to 50 mg/kg, sc; format: functional; details: dose mg/kg 6.25-50; route subcutaneous; procedure, shortened: as §2
# Klebsiella pneumoniae [23] = assay: Antibacterial activity against Klebsiella pneumoniae isolate 135 infected in ICR mouse assessed as change in bacterial load at 6.25 to 50 mg/kg, sc; format: functional; details: dose mg/kg 6.25-50; route subcutaneous; procedure, shortened: as §2
# Klebsiella pneumoniae [24] = assay: Antibacterial activity against extended-spectrum beta-lactamase producing Klebsiella pneumoniae isolate 255 infected in ICR mouse assessed as change in bacterial load at 6.25 to 50 mg/kg, sc; format: functional; details: dose mg/kg 6.25-50; route subcutaneous; procedure, shortened: as §2
# Klebsiella pneumoniae [25] = assay: Antibacterial activity against extended-spectrum beta-lactamase producing Klebsiella pneumoniae isolate 266 infected in ICR mouse assessed as change in bacterial load at 6.25 to 50 mg/kg, sc; format: functional; details: dose mg/kg 6.25-50; route subcutaneous; procedure, shortened: as §2
# Klebsiella pneumoniae [26] = assay: Antibacterial activity against extended-spectrum beta-lactamase producing Klebsiella pneumoniae isolate 320 infected in ICR mouse assessed as change in bacterial load at 6.25 to 50 mg/kg, sc; format: functional; details: dose mg/kg 6.25-50; route subcutaneous; procedure, shortened: as §2
# Klebsiella pneumoniae [27] = assay: Antibacterial activity against carbapenemase producing Klebsiella pneumoniae isolate 321 infected in ICR mouse assessed as change in bacterial load at 6.25 to 50 mg/kg, sc; format: functional; details: dose mg/kg 6.25-50; route subcutaneous; procedure, shortened: as §2
# Mus musculus = assay: AUC in ICR mouse at 6.25 mg/kg, sc; details: in vivo
# [28] = Cmax in ICR mouse at 6.25 mg/kg, sc; details: in vivo
smiles,measurement,setting,value
CN(C)c1cc(NC(=O)CNC(C)(C)C)c(O)c2c1C[C@H]1C[C@H]3[C@H](N(C)C)C(O)=C(C(N)=O)C(=O)[C@@]3(O)C(O)=C1C2=O [TIGECYCLINE],fAUC/MIC,[1],3.62
same,fAUC/MIC,[2],2.64
same,fAUC/MIC,[3],5.37
same,fAUC/MIC,[4],2.01
same,fAUC/MIC,[5],4.53
same,fAUC/MIC,[6],5.96
same,fAUC/MIC,[7],4.76
same,fAUC/MIC,[8],3.88
same,fAUC/MIC,[9],6.83
same,fAUC/MIC,[10],7.5
same,fAUC/MIC,[11],6.53
same,fAUC/MIC,[12],5.4
same,fAUC/MIC,[13],2.02
same,fAUC/MIC,[14],5.13
same,fAUC/MIC,[15],3.09
same,fAUC/MIC,[16],5.47
same,log10CFU/ml,Escherichia coli [17],-2.05
same,log10CFU/ml,Escherichia coli [18],-2.3
same,log10CFU/ml,Escherichia coli [19],-2
same,log10CFU/ml,Escherichia coli [20],-2.54
same,log10CFU/ml,Escherichia coli [21],-2.4
same,log10CFU/ml,Klebsiella pneumoniae [22],-1.42
same,log10CFU/ml,Klebsiella pneumoniae [23],-1.51
same,log10CFU/ml,Klebsiella pneumoniae [24],-3.15
same,log10CFU/ml,Klebsiella pneumoniae [25],-1.34
same,log10CFU/ml,Klebsiella pneumoniae [26],-1.12
same,log10CFU/ml,Klebsiella pneumoniae [27],-1.46
same,AUC,Mus musculus,4800 ng·h/mL
same,Cmax,[28],1700 ng/mL

# From ChEMBL document CHEMBL1649475, “In vivo pharmacodynamic profile of tigecycline against phenotypically diverse Escherichia coli and Klebsiella pneumoniae isolates” (Antimicrob Agents Chemother, 2009)
